# Compounds with a hit are over-represented: about 1.7% of the library has one in this group of screens.
# Pemphigus Ab inh = human desmoglein-3 autoantibody binding inhibition | binding (percent of control), % at 10 µM | hit rate 0.48% among 310,000 | AID 588358 | DSG3-coupled beads, scFv-anti-DSG3-GFP binding, flow cytometry; active compounds read low | P32926;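 active = binding more than 3 SD below its plate's average and above zero; inconclusive = below that plate limit but binding exactly zero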;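 note: hits lower antibody fragment binding to DSG3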
# Target sequence (P32926 whole entry, looked up, the tested form may be a part): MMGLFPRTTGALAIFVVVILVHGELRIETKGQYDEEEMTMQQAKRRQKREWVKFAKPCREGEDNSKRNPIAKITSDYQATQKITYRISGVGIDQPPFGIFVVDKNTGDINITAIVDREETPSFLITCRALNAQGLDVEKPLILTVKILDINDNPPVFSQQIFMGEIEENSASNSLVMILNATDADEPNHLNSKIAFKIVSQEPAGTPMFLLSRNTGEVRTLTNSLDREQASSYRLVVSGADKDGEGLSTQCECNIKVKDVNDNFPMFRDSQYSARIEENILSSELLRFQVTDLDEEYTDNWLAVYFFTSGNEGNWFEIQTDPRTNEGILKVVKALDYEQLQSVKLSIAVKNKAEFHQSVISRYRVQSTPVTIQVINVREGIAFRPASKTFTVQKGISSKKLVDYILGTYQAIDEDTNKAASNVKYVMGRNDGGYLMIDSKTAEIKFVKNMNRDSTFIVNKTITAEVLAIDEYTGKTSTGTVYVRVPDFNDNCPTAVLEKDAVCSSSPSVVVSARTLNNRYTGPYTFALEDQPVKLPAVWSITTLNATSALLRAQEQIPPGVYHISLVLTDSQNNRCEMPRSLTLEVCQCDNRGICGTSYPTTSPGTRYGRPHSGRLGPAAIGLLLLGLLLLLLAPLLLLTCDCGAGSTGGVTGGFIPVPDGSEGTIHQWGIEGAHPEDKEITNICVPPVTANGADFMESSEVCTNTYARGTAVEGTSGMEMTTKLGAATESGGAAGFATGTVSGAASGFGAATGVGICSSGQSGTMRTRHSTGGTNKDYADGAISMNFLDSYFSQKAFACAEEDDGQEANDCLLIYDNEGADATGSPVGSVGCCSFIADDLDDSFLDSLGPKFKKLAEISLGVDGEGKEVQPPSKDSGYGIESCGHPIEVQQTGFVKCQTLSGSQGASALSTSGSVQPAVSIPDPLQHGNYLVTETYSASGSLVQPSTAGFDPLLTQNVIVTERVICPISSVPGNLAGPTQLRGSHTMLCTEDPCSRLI
# Vif imaging = HIV Vif inhibition | hit rate 0.35% among 340,000 | inhibition, % at 7.49 µM | HEK293T cells, Vif self-association by quenched fluorescence, imaging, 24 h; in the data active = inhibition above about 50%, passing the limit was not always enough; inconclusive = no clear call, values can overlap the other calls; inactive = below about 31%
# T cell HTS = T cell immune modulation candidate. 2C CD8+ T cell-vesicle binding, flow cytometry; active compounds read low. response (vesicle binding), % at 7 µM. hit rate 0.068% among 330,000. AID 2052;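 active = response, share of CD8 T cells binding vesicles, and their 90th percentile fluorescence all below set limits, cut at about 80% in these data, passing the limit was not always enough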;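 note: values below 100% mean blocked vesicle binding to the CD8+ T cells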
#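 incubation = binding step 1.5 h, 37 °C, antibody labelling 20 min, ice | test system = 2C mouse CD8+ T cells | read-out basis = percent CD8+ FL2 mean versus row control | controls = Peptide-free naked vesicles (low) and QL9 vesicles with 0.7% DMSO vehicle (high) | detection = flow cytometry of vesicle-bound cells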
# Myeloid diff MLP = myeloid differentiation induction | ER-HoxA9 myeloid progenitors, lysozyme-GFP differentiation, flow cytometry | calls only at 10 µM | hit rate 1% among 360,000 | AID 624256;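 active = normalized GFP-positive differentiation at or above the plate's own cutoff, the solvent-only control mean plus 3 SD; inconclusive = no clear call, values can overlap the other calls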;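 note: cells exposed to compound for four days before flow analysis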
# Myeloid diff CP1 = myeloid differentiation induction; shares compounds with Myeloid diff MLP; ER-HoxA9 myeloid progenitors, GFP/Mac1 double-positive flow; calls only; hit rate 2% among 2,300; AID 651706;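 active = share of green or green-and-red cells above 9 and 9% in run 1 or 4 and 3% in run 2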
# GFP autofluor = flagged as fluorescent in myeloid differentiation counter-screen | shares compounds with Myeloid diff MLP | ER-HoxA9 myeloid progenitors, no estrogen, GFP autofluorescence flow cytometry; vehicle wells 0%, positive control 100% | fluorescence response, % (test concentration not listed) | hit rate 7.4% among 2,300 | AID 651707;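 active = over 5% cells positive for green fluorescent reporter, or over 2% positive for both it and APC stain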
# Hits are given with their value; - = inactive; ? = inconclusive; . = not tested or not shown; + = active, no number.
SMILES,Pemphigus Ab inh,Vif imaging,T cell HTS,Myeloid diff MLP,Myeloid diff CP1,GFP autofluor
COC(=O)c1c(C)[nH]c(C(=O)/C=C/c2ccc(C)cc2)c1C,-,-,-,-,.,.
Cc1ccc(-c2nc3c4ccccc4ccn3c2Cc2ccsc2)cc1,.,.,.,-,.,.
COc1ccc(C(=O)Cn2cc[n+](C)c2)cc1,-,-,-,+,-,-
C[n+]1c2n(c3ccccc31)N=C(c1cc(C(C)(C)C)c(O)c(C(C)(C)C)c1)CS2,-,-,-,+,-,-
CCOC(=O)c1c(C)[nH]c(C(=O)N/N=C\c2ccccc2Cl)c1C,-,-,-,-,-,-
CC1(C(=O)NS(=O)(=O)c2ccc(C#N)cc2)CCN1C(=O)Cc1ccc(Cl)cc1Cl (configuration not stated),.,-,.,-,.,.
COc1cccc(N2CCN(S(=O)(=O)c3ccc4ccccc4c3)CC2)c1,-,-,.,-,-,-
CCSc1nc2sc3c(c2c(=O)n1-c1ccccc1)CCN(C(C)C)C3,-,-,-,+,-,-
O=C(N/N=C/c1ccc(OC(=O)c2ccco2)cc1)c1ccc[n+]([O-])c1,-,-,-,-,.,.
CC1CCC(NC(=O)C2CCN(C(=O)Nc3ccccc3)CC2)CC1 (configuration not stated),-,-,-,-,.,.
CC(=O)c1ccc(N2CCN(C(=O)C(=O)c3cn(CC(=O)N4CCCCCC4)c4ccccc34)CC2)cc1,.,-,-,-,.,.
CC(C)(C)c1nc(CN2CCCCC2)cc(CN2CCCCC2)c1O,-,-,-,+,-,-
CCOc1ccc(OCCSc2nc(C)cc(=O)[nH]2)cc1,.,-,-,-,.,.
Cc1ccc(/C=C/c2nnc(-c3cccs3)o2)cc1,70,-,-,-,-,-
COC(=O)C(C)Sc1nnc2n(-c3cccc(C)c3)c(=O)c3c4c(sc3n12)CCCC4 (configuration not stated),-,-,-,-,-,-
O=C(CSc1nc2ccccc2c(=O)[nH]1)Nc1ccc(C(=O)O)cc1,.,-,-,-,.,.
COc1ccc(NC(=S)N2CCC3CC2c2c(Cl)cccc23)c(OC)c1 (configuration not stated),.,.,.,+,+,-
Cc1ccc2nc(N3CCN(S(=O)(=O)c4ccc5c(c4)OCCO5)CC3)c(C#N)cc2c1,-,-,-,-,.,.
Cn1c(=O)[nH]c(=O)c2c1nc(N1CCN(Cc3ccccc3)CC1)n2CCCc1ccccc1,-,-,-,-,.,.
CCNC(=O)C1CCCN(C(=O)c2ccc(C(=O)OC)cc2)CC1 (configuration not stated),.,-,.,-,.,.
Cn1c(=O)c2cc(S(=O)(=O)NC(Cc3ccccc3)C(=O)NCc3ccco3)ccc2n(C)c1=O (configuration not stated),-,-,-,-,-,-
CC1CCCCN1C(=O)c1ccc(C(=O)N2CCCCC2C)cc1 (configuration not stated),-,-,-,-,-,-
O=C(ONC(=O)C1C2C=CC(C2)C1C(=O)NOC(=O)c1ccccc1)c1ccccc1 (configuration not stated),-,-,.,-,-,-
O=C(COC(=O)c1cccs1)NCc1ccc2c(c1)OCO2,-,-,-,+,-,-
Cc1c(C(=O)OC(C)C)[nH]c2c1C(=O)CC(C)(C)C2,-,-,-,+,-,-
SMILES,Pemphigus Ab inh,Vif imaging,T cell HTS,Myeloid diff MLP,Myeloid diff CP1,GFP autofluor
Cc1noc(COc2ccccc2OCC(N)=O)n1,-,-,-,-,.,.
CC1CCCC(NC(=O)C2N(CCCN3CCCC3)C(=O)C3C(C(=O)Nc4cccc(Cl)c4)C4C=CC32O4)C1C (configuration not stated),.,-,-,-,.,.
COc1ccc(/C=C/c2cccc[n+]2C)c(O)c1,-,-,-,-,+,-
O=C(NCc1ccccc1)C(C(=O)c1ccc(F)cc1)n1ccccc1=O (configuration not stated),.,.,-,-,-,-
CCOc1ccccc1Nc1nc2ccc(C)cc2n2cnnc12,-,-,.,+,+,-
Cc1ccc2nc(C(C)(C)C)c(Cc3ccccc3C(F)(F)F)n2c1,.,.,.,-,.,.
O=C(O)CCNC(=O)/C(=C\C=C\c1ccccc1)NC(=O)c1ccccc1,-,-,-,-,-,-
Cc1ccc(C(=O)OCC(=O)Nc2ccc(C)c(S(=O)(=O)N3CCCCC3)c2)o1,-,-,.,-,.,.
Cc1cccc(Nc2ncccc2C(=O)NCc2cccs2)c1C,.,-,-,-,-,-
O=C(CN(CC1CCCO1)C(=O)CNS(=O)(=O)c1ccccc1)NCc1ccco1 (configuration not stated),-,-,-,-,.,.
CCCCCCCNc1cccc(C)c1,.,-,-,-,-,-
COC(=O)/C(=C/Nc1ccc(O)cc1)[N+](=O)[O-],.,-,-,-,.,.
Cc1cccc(C)c1NC(=O)CN1C(=O)C2CC=CCC2C1=O (configuration not stated),.,-,-,-,.,.
CC(=O)Oc1ccc(-c2csc(Nc3ccc(S(N)(=O)=O)cc3)n2)cc1,-,-,-,-,.,.
C[C@H](CO)N1C[C@H](C)[C@@H](CN(C)Cc2ccc3c(c2)OCO3)Oc2cc(Br)ccc2S1(=O)=O,.,-,.,-,.,.
O=C(c1ccc(N2C(=O)c3ccccc3C2=O)cc1)N1CCN(S(=O)(=O)c2ccccc2F)CC1,-,-,.,-,.,.
C[C@H](O)[C@@H]1C(=O)N2CCc3ccc(-c4ccccc4)cc3[C@@H]2C[C@@H]1N(C)C(=S)Nc1ccc(F)cc1,.,.,.,-,-,86.8
Cc1cc(C(=O)C(C)OC(=O)c2ccc(NC(=O)CC#N)cc2)c(C)n1-c1ccc(OC(F)F)cc1 (configuration not stated),-,-,-,+,-,18.4
COc1ccccc1NC(=O)CSc1nnnn1-c1ccccc1OC,-,-,-,-,.,.
COc1ccc(-c2sc(C(=O)c3ccc(Cl)cc3Cl)cc2CC(=O)O)cc1,-,-,-,+,-,-
CC1CCCC(NC(=O)/C=C/c2c(F)cccc2Cl)C1C (configuration not stated),-,-,-,-,.,.
Cc1cc(O)ccc1Nc1nc(-c2cccnc2)cs1,-,-,-,-,.,.
Cc1cccc(C)c1NC(=O)CNC(=O)c1ccc(N2CCCC2)c([N+](=O)[O-])c1,-,-,-,-,.,.
CC(C)(C)c1nc(CN2CCOCC2)ccc1O,-,-,-,-,.,.
Cc1c(N=C2NN=C(c3c[nH]c4ccccc34)CS2)c(=O)n(-c2ccccc2)n1C,85.0,-,-,+,-,-
COc1ccc(-c2csc(C(NC(C)=O)c3cccc(F)c3)n2)cn1 (configuration not stated),.,-,.,+,-,-
CCN(CC)C(=O)C1=C(C)N(Cc2ccccc2)C(=O)C(CC(=O)NCCc2ccccn2)C1 (configuration not stated),.,-,.,-,.,.
Cc1[nH]n(-c2ccccc2)c(=O)c1C(=O)c1cccc(F)c1,-,-,-,-,-,-
Cc1cc2nc(/C(C#N)=C\c3ccc(-c4ccccc4C(=O)O)o3)[nH]c2cc1C,-,.,-,-,-,-

# Assay outcomes (PubChem)
